{"source": "paper PMC10720030", "about": "(ACS Omega, 2023)", "key": {"PIM-1 kinase": {"molecular_target": "PIM-1 kinase (Homo sapiens, UniProt P11309)", "sequence (P11309 whole entry)": "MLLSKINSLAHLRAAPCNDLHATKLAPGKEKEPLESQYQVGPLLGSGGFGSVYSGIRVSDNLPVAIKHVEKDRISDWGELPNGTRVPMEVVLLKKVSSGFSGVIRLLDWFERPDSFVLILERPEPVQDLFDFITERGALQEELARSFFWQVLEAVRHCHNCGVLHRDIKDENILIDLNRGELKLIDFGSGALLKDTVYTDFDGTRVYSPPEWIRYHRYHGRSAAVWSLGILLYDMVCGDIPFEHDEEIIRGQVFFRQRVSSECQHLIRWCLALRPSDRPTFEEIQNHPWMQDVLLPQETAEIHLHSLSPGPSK", "assay": "PIM-1 kinase inhibitory assay", "format": "biochemical", "conditions": "for % of kinase inhibition, PIM-1 kinase: concentration not given"}, "[1]": {"system": "breast MCF-7 cancer cells", "assay": "Cytotoxicity using the MTT assay, MCF-7", "format": "cell-based", "conditions": "for inhibition at 100 µM: read-out: % of cell inhibition ± SD at [100 μM], MCF7", "outline": "(§1)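 MTT viability; cells grown with 10% FBS and 1% penicillin–streptomycin, exposed next day to five concentrations (0.01, 0.1, 1, 10, 100) for 48 h. MTT dye added for 3 h, then viability calculated against untreated control. IC50 taken from dose–response curve; mean ± SD of three independent triplicates (n = 3).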"}, "liver HepG2 cancer cells": {"system": "liver HepG2 cancer cells", "assay": "Cytotoxicity using the MTT assay, HepG2", "format": "cell-based", "conditions": "for inhibition at 100 µM: read-out: % of cell inhibition ± SD at [100 μM], HepG2", "outline": "as §1"}, "MCF-7": {"system": "MCF-7", "conditions": "read-out: IC50 against MCF-7; cited from earlier work"}, "MCF-7 cells [2]": {"system": "MCF-7 cells", "assay": "Autophagy evaluation using acridine orange flow cytometry", "format": "cell-based", "conditions": "MCF-7, 48 h, control 32.8 × 10^3"}, "MCF-7 cells [3]": {"system": "MCF-7 cells", "assay": "Annexin V/PI staining flow cytometry", "format": "cell-based", "conditions": "MCF-7, treated at IC50, 48 h"}, "MCF-7 cells [4]": {"system": "MCF-7 cells", "assay": "Wound-healing assay", "format": "cell-based"}, "MCF-7 cells [5]": {"system": "MCF-7 cells", "assay": "DNA content-flow cytometry cell cycle analysis", "format": "cell-based", "conditions": "MCF-7, treated at IC50, 48 h; control 29.12%"}, "[6]": {"system": "Solid Ehrlich carcinoma (SEC)", "assay": "In vivo antitumor activity in SEC-bearing mice", "set-up": "species or system Swiss albino mice", "conditions": "5 mg/kg I.P.; for tumor weight: n = 6, SEC control 198.5 ± 10.6; for tumor volume: n = 6, SEC control 274.8 ± 16.6"}, "MCF-10A normal cells": {"system": "MCF-10A normal cells", "assay": "Cytotoxicity using the MTT assay, MCF-10A", "format": "cell-based", "conditions": "Homo sapiens, read-out: IC50 ± SD, MCF-10A", "outline": "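Normal breast cells run in MTT viability assay. IC50 derived from dose–response curve; values are mean ± SD of three independent triplicate experiments (n = 3).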"}, "[7]": {"conditions": "Homo sapiens, HepG2, 48 h, read-out: IC50 ± SD, HepG2, HepG2, MTT, 48 h, n = 3"}, "[8]": {"conditions": "read-out: IC50 ± SD, HepG2, HepG2, MTT, 48 h, n = 3"}, "[9]": {"conditions": "Homo sapiens, MCF7, 48 h, read-out: IC50 ± SD, MCF7, MCF7, MTT, 48 h, n = 3"}}, "note": "Several values for one entry are separate records, joined by “and”; a condition that tells them apart may be missing. Identical values can stand only once. Like-named read-outs stand apart in the source and are kept apart here.", "data": [{"smiles": "CCCCCSc1nnc(COc2nc(C)cc(C)c2C#N)o1", "note": "[Compound 6, 4,6-Dimethyl-2-((5-(pentylthio)-1,3,4-oxadiazol-2-yl)methoxy)nicotinonitrile]", "values": [{"measurement": "IC50", "setting": "PIM-1 kinase", "value": "0.0194 ± 0.0007", "unit": "µM"}, {"measurement": "% of kinase inhibition, PIM-1 kinase", "setting": "PIM-1 kinase", "value": "94.3 ± 1.3", "unit": "%"}, {"measurement": "inhibition at 100 µM", "setting": "[1]; Homo sapiens, MCF7, 48 h", "value": "78.2 ± 2.2", "unit": "%"}, {"measurement": "inhibition at 100 µM", "setting": "liver HepG2 cancer cells; Homo sapiens, HepG2, 48 h", "value": "79.2 ± 2.2", "unit": "%"}, {"measurement": "IC50", "setting": "liver HepG2 cancer cells; [7]", "value": 5.27, "unit": "µM"}, {"measurement": "IC50", "setting": "liver HepG2 cancer cells; [8]", "value": "6.64 ± 0.28", "unit": "µM"}]}, {"smiles": "Cc1cc(C)c(C#N)c(OCc2n[nH]c(=S)o2)n1", "note": "[Compound 2, 4,6-Dimethyl-2-((5-thioxo-4,5-dihydro-1,3,4-oxadiazol-2-yl)methoxy)nicotinonitrile]", "values": [{"measurement": "inhibition at 100 µM", "setting": "[1]; Homo sapiens, MCF7, 48 h", "value": "41.9 ± 1.9", "unit": "%"}, {"measurement": "inhibition at 100 µM", "setting": "liver HepG2 cancer cells; Homo sapiens, HepG2, 48 h", "value": "43.5 ± 1.8", "unit": "%"}]}, {"smiles": "CS(=O)(=O)CCNCc1ccc(-c2ccc3ncnc(Nc4ccc(OCc5cccc(F)c5)c(Cl)c4)c3c2)o1", "note": "[lapatinib]", "values": [{"measurement": "IC50", "setting": "MCF-7", "value": 4.69, "unit": "µM"}]}, {"smiles": "COC(=O)CNC(=O)COc1nc(C)cc(C)c1C#N", "note": "[Compound 11, Methyl (2-((3-Cyano-4,6-dimethylpyridin-2-yl)oxy)acetyl)glycinate]", "values": [{"measurement": "IC50", "setting": "PIM-1 kinase", "value": "0.0423 ± 0.0011", "unit": "µM"}, {"measurement": "% of kinase inhibition, PIM-1 kinase", "setting": "PIM-1 kinase", "value": "90.1 ± 2.7", "unit": "%"}, {"measurement": "inhibition at 100 µM", "setting": "[1]; Homo sapiens, MCF7, 48 h", "value": "78.6 ± 2.3", "unit": "%"}, {"measurement": "IC50", "setting": "[1]; [9]", "value": "0.73 ± 0.04", "unit": "µM"}, {"measurement": "inhibition at 100 µM", "setting": "liver HepG2 cancer cells; Homo sapiens, HepG2, 48 h", "value": "68.8 ± 1.6", "unit": "%"}]}, {"smiles": "CCOC(=O)CSc1nnc(COc2nc(C)cc(C)c2C#N)o1", "note": "[Compound 3, Ethyl 2-((5-(((3-Cyano-4,6-dimethylpyridin-2-yl)oxy)methyl)-1,3,4-oxadiazol-2-yl)thio)acetate]", "values": [{"measurement": "inhibition at 100 µM", "setting": "[1]; Homo sapiens, MCF7, 48 h", "value": "55.1 ± 2.1", "unit": "%"}, {"measurement": "inhibition at 100 µM", "setting": "liver HepG2 cancer cells; Homo sapiens, HepG2, 48 h", "value": "57.8 ± 1.9", "unit": "%"}]}, {"smiles": "Cc1cc(C)c(C#N)c(OCC(=O)N2CCCCC2)n1", "note": "[Compound 13, 4,6-Dimethyl-2-(2-oxo-2-(piperidin-1-yl)ethoxy)nicotinonitrile]", "values": [{"measurement": "IC50", "setting": "PIM-1 kinase", "value": "0.0198 ± 0.0011", "unit": "µM"}, {"measurement": "% of kinase inhibition, PIM-1 kinase", "setting": "PIM-1 kinase", "value": "94.9 ± 2.9", "unit": "%"}, {"measurement": "inhibition at 100 µM", "setting": "[1]; Homo sapiens, MCF7, 48 h", "value": "64.6 ± 1.8", "unit": "%"}, {"measurement": "inhibition at 100 µM", "setting": "liver HepG2 cancer cells; Homo sapiens, HepG2, 48 h", "value": "56.4 ± 1.4", "unit": "%"}]}, {"smiles": "Cc1cc(C)c(C#N)c(OCC(=O)N2CCOCC2)n1", "note": "[Compound 12, 4,6-Dimethyl-2-(2-morpholino-2-oxoethoxy)nicotinonitrile]", "values": [{"measurement": "autophagic cell death", "setting": "MCF-7 cells [2]", "value": "87.6 × 10^3 cells"}, {"measurement": "early apoptosis", "setting": "MCF-7 cells [3]", "value": 23.18, "unit": "%"}, {"measurement": "increase of apoptosis versus untreated control", "setting": "MCF-7 cells [3]", "value": 52.2, "unit": "fold"}, {"measurement": "late apoptosis", "setting": "MCF-7 cells [3]", "value": 10.25, "unit": "%"}, {"measurement": "total apoptosis", "setting": "MCF-7 cells [3]; untreated control 0.64%", "value": 33.43, "unit": "%"}, {"measurement": "IC50", "setting": "PIM-1 kinase", "value": "0.0143 ± 0.0006", "unit": "µM"}, {"measurement": "% of kinase inhibition, PIM-1 kinase", "setting": "PIM-1 kinase", "value": "97.5 ± 1.3", "unit": "%"}, {"measurement": "inhibition at 100 µM", "setting": "[1]; Homo sapiens, MCF7, 48 h", "value": "84.2 ± 2.6", "unit": "%"}, {"measurement": "IC50", "setting": "[1]; [9]", "value": 0.5, "unit": "µM"}, {"measurement": "IC50", "setting": "[1]; read-out: IC50 ± SD, MCF7, MCF7, MTT, 48 h, n = 3", "value": "0.51 ± 0.02", "unit": "µM"}, {"measurement": "wound closure", "setting": "MCF-7 cells [4]; MCF-7, after 48 h of treatment, control 95.6%", "value": 71.8, "unit": "%"}, {"measurement": "average L of migration", "setting": "MCF-7 cells [4]; MCF-7, time 72 h", "value": 0.32, "unit": "mm"}, {"measurement": "% closure", "setting": "MCF-7 cells [4]; MCF-7, time 72 h, Cont.MCF-7 95.55", "value": 71.85, "unit": "%"}, {"measurement": "migrated cell area", "setting": "MCF-7 cells [4]; MCF-7, time 72 h, total area 0.225", "value": 0.161}, {"measurement": "S-phase cell population (%DIP S)", "setting": "MCF-7 cells [5]", "value": 36.02, "unit": "%"}, {"measurement": "inhibition at 100 µM", "setting": "liver HepG2 cancer cells; Homo sapiens, HepG2, 48 h", "value": "85.1 ± 2.1", "unit": "%"}, {"measurement": "IC50", "setting": "liver HepG2 cancer cells; [7]", "value": 6.6, "unit": "µM"}, {"measurement": "IC50", "setting": "liver HepG2 cancer cells; [8]", "value": "5.27 ± 0.2", "unit": "µM"}, {"measurement": "tumor weight", "setting": "[6]", "value": "72.8 mg and 72.8 ± 1.74 mg"}, {"measurement": "tumor volume", "setting": "[6]", "value": "159.2 mm^3 and 159.2 ± 10.1 mm^3"}, {"measurement": "tumor inhibition ratio (TIR %)", "setting": "[6]; n = 6, TIR % = C – T/C × 100", "value": "42.1% and 42.1 ± 1.0%"}, {"measurement": "IC50", "setting": "MCF-10A normal cells", "value": "52.9 ± 2.1", "unit": "µM"}]}, {"smiles": "C=CCSc1nnc(COc2nc(C)cc(C)c2C#N)o1", "note": "[Compound 5, 2-((5-(Allylthio)-1,3,4-oxadiazol-2-yl)methoxy)-4,6-dimethylnicotinonitrile]", "values": [{"measurement": "inhibition at 100 µM", "setting": "[1]; Homo sapiens, MCF7, 48 h", "value": "47 ± 1.4", "unit": "%"}, {"measurement": "inhibition at 100 µM", "setting": "liver HepG2 cancer cells; Homo sapiens, HepG2, 48 h", "value": "69 ± 2.1", "unit": "%"}]}, {"smiles": "COc1cccc2c1C(=O)c1c(O)c3c(c(O)c1C2=O)C[C@@](O)(C(=O)CO)C[C@@H]3O[C@H]1C[C@H](N)[C@H](O)[C@H](C)O1", "note": "[doxorubicin, reference compound]", "values": [{"measurement": "inhibition at 100 µM", "setting": "[1]; Homo sapiens, MCF7, 48 h", "value": "90.2 ± 2.1", "unit": "%"}, {"measurement": "IC50", "setting": "[1]; [9]", "value": "2.14 ± 0.1", "unit": "µM"}, {"measurement": "inhibition at 100 µM", "setting": "liver HepG2 cancer cells; Homo sapiens, HepG2, 48 h", "value": "79.1 ± 2.3", "unit": "%"}, {"measurement": "IC50", "setting": "liver HepG2 cancer cells; [7]", "value": "2.48 ± 0.1", "unit": "µM"}, {"measurement": "tumor weight", "setting": "[6]", "value": 63.4, "unit": "mg"}, {"measurement": "tumor volume", "setting": "[6]", "value": 112.3, "unit": "mm^3"}, {"measurement": "IC50", "setting": "MCF-10A normal cells", "value": "15.8 ± 0.63", "unit": "µM"}]}, {"smiles": "Cc1cc(C)c(C#N)c(OCc2nnc(SCc3ccccc3)o2)n1", "note": "[Compound 4, 2-((5-(Benzylthio)-1,3,4-oxadiazol-2-yl)methoxy)-4,6-dimethylnicotinonitrile]", "values": [{"measurement": "inhibition at 100 µM", "setting": "[1]; Homo sapiens, MCF7, 48 h", "value": "72.1 ± 2.9", "unit": "%"}, {"measurement": "inhibition at 100 µM", "setting": "liver HepG2 cancer cells; Homo sapiens, HepG2, 48 h", "value": "75.8 ± 2.3", "unit": "%"}]}, {"smiles": "Cc1cc(C)c(C#N)c(OCC(=O)NCc2ccccc2)n1", "note": "[Compound 14, N-Benzyl-2-((3-cyano-4,6-dimethylpyridin-2-yl)oxy)acetamide]", "values": [{"measurement": "inhibition at 100 µM", "setting": "[1]; Homo sapiens, MCF7, 48 h", "value": "48.8 ± 1.2", "unit": "%"}, {"measurement": "inhibition at 100 µM", "setting": "liver HepG2 cancer cells; Homo sapiens, HepG2, 48 h", "value": "35.5 ± 1.1", "unit": "%"}]}, {"smiles": "CC(=O)OC[C@H]1O[C@H](Sc2nnc(COc3nc(C)cc(C)c3C#N)o2)[C@H](OC(C)=O)[C@@H](OC(C)=O)[C@H]1OC(C)=O", "note": "[Compound 8, 2-((5-(2,3,4,6-Tetra-O-acetyl-α-D-galactopyranosylsulfanyl)-1,3,4-oxadiazol-2-yl)methoxy)-4,6-dimethylpyridine-3-carbonitrile]", "values": [{"measurement": "inhibition at 100 µM", "setting": "[1]; Homo sapiens, MCF7, 48 h", "value": "59.8 ± 1.7", "unit": "%"}, {"measurement": "inhibition at 100 µM", "setting": "liver HepG2 cancer cells; Homo sapiens, HepG2, 48 h", "value": "57.8 ± 1.6", "unit": "%"}]}]}
